Measured values reported in ChEMBL document CHEMBL1914420, “Investigation of the pyrazinones as PDE5 inhibitors: evaluation of regioisomeric projections into the solvent region” (Bioorg Med Chem Lett, 2011).
pIC50: −log10 of the molar value.

Columns and labels:
[1] = biological target: 3',5'-cyclic-AMP phosphodiesterase 7B (Homo sapiens, UniProt Q9NP56); test: Inhibition of PDE7B
[2] = biological target: High affinity cAMP-specific and IBMX-insensitive 3',5'-cyclic phosphodiesterase 8A (Homo sapiens, UniProt O60658); test: Inhibition of PDE8A
[3] = biological target: High affinity cAMP-specific and IBMX-insensitive 3',5'-cyclic phosphodiesterase 8B (Homo sapiens, UniProt O95263); test: Inhibition of PDE8B
[4] = Inhibition of PDE9
[5] = Inhibition of PDE10
Adenosine receptor A1 = biological target: T1, Adenosine receptor A1 (Homo sapiens, UniProt P30542); test: Inhibition of adenosine A1 receptor
T1 sequence (P30542 whole entry): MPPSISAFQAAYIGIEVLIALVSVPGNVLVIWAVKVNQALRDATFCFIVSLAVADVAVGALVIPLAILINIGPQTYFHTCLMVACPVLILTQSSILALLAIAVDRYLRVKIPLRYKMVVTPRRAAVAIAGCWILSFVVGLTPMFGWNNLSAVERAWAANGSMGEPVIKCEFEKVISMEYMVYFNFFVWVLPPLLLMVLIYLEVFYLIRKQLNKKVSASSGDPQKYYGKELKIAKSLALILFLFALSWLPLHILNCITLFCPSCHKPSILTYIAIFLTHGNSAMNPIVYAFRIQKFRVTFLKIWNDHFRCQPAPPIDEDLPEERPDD

Acetylcholinesterase = Acetylcholinesterase (Homo sapiens, UniProt P22303); test: Inhibition of acetylcholinesterase
Acetylcholinesterase, sequence (P22303 whole entry): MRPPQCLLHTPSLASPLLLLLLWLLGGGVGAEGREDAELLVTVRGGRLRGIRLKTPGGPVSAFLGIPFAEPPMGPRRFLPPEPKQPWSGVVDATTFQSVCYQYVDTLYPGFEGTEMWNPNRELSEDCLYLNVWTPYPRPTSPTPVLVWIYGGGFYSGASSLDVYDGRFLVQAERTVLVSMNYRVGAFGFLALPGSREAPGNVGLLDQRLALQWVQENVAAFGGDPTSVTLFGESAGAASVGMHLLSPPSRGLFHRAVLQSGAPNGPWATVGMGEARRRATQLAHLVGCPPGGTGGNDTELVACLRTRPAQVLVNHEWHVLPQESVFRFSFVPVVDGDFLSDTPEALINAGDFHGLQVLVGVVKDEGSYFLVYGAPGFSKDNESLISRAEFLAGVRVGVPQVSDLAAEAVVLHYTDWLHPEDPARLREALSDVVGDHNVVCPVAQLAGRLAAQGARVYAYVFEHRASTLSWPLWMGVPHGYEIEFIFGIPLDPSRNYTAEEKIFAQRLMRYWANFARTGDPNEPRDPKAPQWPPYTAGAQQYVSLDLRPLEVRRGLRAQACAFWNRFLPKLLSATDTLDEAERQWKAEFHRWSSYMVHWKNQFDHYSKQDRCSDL

[6] = Solubility of the compound at pH 6.5; type: physicochemical; settings: buffer
[7] = Metabolic stability in human liver microsomes assessed as compound remaining after 1 hr; type: ADME, Microsome; settings: read-out: Stability
Method in brief: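 Human liver microsomes; percent parent compound remaining after 1 h incubation.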

[8] = Clearance in rat at 2 mg/kg at pH 5; type: ADME, organism-based; set-up: dose 2 mg/kg; settings: in vivo
[9] = Volume of distribution in rat; type: ADME, organism-based; settings: in vivo
Rattus norvegicus [10] = organism: Rattus norvegicus; test: Unbound volume of distribution in rat; type: ADME, organism-based; settings: in vivo
[11] = Clearance in dog at 2 mg/kg; type: ADME, organism-based, Canis lupus familiaris; set-up: dose 2 mg/kg; settings: in vivo
Method in brief: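 Clearance in mL/min/kg after a 2 mpk dose (n = 3) in vehicle 70% PEG400/20% 0.05 M citrate buffer/10% ethanol, pH 5.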

[12] = Volume of distribution in dog; type: ADME, organism-based, Canis lupus familiaris; settings: in vivo
Method in brief: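 Volume of distribution expressed in L/kg.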

[13] = Oral bioavailability in rat at 2 mg/kg; type: ADME, organism-based; settings: in vivo
[14] = biological target: cGMP-specific 3',5'-cyclic phosphodiesterase (Homo sapiens, UniProt O76074); test: Inhibition of PDE5
[15] = Selectivity ratio of IC50 for PDE6 to IC50 for PDE5
Method in brief: (§1)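 Fold selectivity calculated as PDE11 IC50/PDE5 IC50 or PDE6 IC50/PDE5 IC50, with IC50 values in nM.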

[16] = Selectivity ratio of IC50 for PDE11 to IC50 for PDE5; method in brief: as §1
CYP2C9 = CYP2C9 (Homo sapiens, UniProt P11712); test: Inhibition of CYP2C9 at 3 uM; type: ADME
CYP2C9, sequence (P11712 whole entry): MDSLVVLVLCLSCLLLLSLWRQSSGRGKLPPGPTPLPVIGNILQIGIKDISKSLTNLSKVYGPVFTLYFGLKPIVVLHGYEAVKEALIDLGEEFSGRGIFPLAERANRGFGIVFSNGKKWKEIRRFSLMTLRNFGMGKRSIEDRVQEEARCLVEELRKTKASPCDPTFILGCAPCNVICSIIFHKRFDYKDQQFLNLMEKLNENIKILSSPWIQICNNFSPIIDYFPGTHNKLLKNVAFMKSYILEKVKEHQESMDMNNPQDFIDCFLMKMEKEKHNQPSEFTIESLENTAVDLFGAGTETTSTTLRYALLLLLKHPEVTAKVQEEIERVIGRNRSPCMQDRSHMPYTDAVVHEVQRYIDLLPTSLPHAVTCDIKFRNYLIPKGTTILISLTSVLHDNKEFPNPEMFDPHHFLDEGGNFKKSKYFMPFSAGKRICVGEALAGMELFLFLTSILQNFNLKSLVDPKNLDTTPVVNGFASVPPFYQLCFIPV

CYP2D6 = CYP2D6 (Homo sapiens, UniProt P10635); test: Inhibition of CYP2D6 at 3 uM; type: ADME
CYP2D6, sequence (P10635 whole entry): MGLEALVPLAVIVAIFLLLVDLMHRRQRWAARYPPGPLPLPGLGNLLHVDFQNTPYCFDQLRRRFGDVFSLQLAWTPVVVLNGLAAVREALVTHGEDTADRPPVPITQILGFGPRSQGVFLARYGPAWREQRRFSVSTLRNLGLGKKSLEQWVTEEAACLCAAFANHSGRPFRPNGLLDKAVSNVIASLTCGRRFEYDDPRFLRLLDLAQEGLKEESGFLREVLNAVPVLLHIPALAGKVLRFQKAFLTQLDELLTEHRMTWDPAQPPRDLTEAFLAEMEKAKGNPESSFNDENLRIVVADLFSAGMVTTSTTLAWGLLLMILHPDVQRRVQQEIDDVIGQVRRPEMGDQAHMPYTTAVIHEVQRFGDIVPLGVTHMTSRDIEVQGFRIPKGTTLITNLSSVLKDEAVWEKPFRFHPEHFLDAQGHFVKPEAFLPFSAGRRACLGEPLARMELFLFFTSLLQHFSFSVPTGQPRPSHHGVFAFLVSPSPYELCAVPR

CYP3A4 = CYP3A4 (Homo sapiens, UniProt P08684); test: Inhibition of CYP3A4 at 3 uM; type: ADME
Rattus norvegicus [17] = test: Antihypertensive activity in spontaneous hypertensive rat assessed as reduction in systolic blood pressure at 20 mg/kg measured after 24 hrs; type: functional, Artery
[18] = biological target: Dual specificity calcium/calmodulin-dependent 3',5'-cyclic nucleotide phosphodiesterase 1A (Homo sapiens, UniProt P54750); test: Inhibition of PDE1A
[19] = biological target: Dual specificity calcium/calmodulin-dependent 3',5'-cyclic nucleotide phosphodiesterase 1B (Homo sapiens, UniProt Q01064); test: Inhibition of PDE1B
[20] = biological target: Dual specificity calcium/calmodulin-dependent 3',5'-cyclic nucleotide phosphodiesterase 1C (Homo sapiens, UniProt Q14123); test: Inhibition of PDE1C
[21] = Inhibition of PDE2
[22] = biological target: cGMP-inhibited 3',5'-cyclic phosphodiesterase 3A (Homo sapiens, UniProt Q14432); test: Inhibition of PDE3A
[23] = biological target: cGMP-inhibited 3',5'-cyclic phosphodiesterase 3B (Homo sapiens, UniProt Q13370); test: Inhibition of PDE3B
cGMP-inhibited 3',5'-cyclic phosphodiesterase 3B, sequence (Q13370 whole entry): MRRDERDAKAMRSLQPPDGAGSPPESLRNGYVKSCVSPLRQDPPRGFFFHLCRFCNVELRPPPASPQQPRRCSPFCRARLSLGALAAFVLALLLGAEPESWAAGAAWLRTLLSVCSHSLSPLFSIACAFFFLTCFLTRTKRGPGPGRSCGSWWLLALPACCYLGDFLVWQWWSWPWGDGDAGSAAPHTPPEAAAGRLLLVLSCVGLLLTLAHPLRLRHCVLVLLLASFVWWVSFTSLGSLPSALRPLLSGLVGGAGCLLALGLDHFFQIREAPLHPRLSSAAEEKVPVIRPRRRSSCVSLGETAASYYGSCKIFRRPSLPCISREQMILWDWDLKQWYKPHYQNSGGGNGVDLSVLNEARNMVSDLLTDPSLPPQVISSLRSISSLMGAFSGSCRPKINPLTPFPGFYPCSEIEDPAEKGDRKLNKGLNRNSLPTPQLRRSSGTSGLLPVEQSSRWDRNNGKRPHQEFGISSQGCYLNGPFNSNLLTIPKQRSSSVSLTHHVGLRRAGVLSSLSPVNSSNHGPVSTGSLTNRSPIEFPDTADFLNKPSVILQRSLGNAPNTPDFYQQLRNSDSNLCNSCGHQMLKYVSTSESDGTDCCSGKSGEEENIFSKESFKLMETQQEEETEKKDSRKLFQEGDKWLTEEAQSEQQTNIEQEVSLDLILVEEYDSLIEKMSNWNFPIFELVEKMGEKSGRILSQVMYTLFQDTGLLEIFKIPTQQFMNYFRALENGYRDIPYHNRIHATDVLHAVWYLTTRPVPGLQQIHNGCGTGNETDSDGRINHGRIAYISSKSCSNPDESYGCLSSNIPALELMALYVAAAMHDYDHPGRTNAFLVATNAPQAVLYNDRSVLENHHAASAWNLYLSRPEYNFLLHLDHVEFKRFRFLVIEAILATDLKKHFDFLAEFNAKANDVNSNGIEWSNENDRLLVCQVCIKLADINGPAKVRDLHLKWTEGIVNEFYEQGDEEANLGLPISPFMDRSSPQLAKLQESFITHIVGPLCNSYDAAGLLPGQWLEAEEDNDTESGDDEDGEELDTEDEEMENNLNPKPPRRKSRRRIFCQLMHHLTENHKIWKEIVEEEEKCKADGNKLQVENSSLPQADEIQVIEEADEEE

[24] = biological target: 3',5'-cyclic-AMP phosphodiesterase 4A (Homo sapiens, UniProt P27815); test: Inhibition of PDE4A
3',5'-cyclic-AMP phosphodiesterase 4A, sequence (P27815 whole entry): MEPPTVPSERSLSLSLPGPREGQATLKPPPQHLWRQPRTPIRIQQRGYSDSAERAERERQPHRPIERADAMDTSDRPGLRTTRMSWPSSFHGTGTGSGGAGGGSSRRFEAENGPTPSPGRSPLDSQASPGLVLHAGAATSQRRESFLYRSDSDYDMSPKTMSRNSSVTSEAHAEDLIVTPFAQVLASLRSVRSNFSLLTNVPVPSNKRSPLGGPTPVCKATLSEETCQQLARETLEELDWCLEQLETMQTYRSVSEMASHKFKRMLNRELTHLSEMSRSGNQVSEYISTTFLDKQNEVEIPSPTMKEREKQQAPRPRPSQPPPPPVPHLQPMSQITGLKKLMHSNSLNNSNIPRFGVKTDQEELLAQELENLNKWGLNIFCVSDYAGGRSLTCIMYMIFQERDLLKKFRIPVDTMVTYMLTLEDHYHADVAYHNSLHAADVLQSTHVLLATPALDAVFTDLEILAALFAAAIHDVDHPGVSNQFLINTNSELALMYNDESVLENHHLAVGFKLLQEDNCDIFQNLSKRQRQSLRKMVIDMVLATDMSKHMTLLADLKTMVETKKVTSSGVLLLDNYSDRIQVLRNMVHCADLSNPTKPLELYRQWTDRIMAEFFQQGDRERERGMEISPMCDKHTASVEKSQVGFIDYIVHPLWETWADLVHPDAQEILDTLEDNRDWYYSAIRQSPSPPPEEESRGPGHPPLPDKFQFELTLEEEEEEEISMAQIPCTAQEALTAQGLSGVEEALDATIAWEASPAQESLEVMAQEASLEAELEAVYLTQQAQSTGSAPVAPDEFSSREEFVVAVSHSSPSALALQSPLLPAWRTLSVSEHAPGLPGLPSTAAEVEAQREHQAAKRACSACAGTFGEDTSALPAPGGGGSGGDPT

[25] = biological target: 3',5'-cyclic-AMP phosphodiesterase 4B (Homo sapiens, UniProt Q07343); test: Inhibition of PDE4B
3',5'-cyclic-AMP phosphodiesterase 4B, sequence (Q07343 whole entry): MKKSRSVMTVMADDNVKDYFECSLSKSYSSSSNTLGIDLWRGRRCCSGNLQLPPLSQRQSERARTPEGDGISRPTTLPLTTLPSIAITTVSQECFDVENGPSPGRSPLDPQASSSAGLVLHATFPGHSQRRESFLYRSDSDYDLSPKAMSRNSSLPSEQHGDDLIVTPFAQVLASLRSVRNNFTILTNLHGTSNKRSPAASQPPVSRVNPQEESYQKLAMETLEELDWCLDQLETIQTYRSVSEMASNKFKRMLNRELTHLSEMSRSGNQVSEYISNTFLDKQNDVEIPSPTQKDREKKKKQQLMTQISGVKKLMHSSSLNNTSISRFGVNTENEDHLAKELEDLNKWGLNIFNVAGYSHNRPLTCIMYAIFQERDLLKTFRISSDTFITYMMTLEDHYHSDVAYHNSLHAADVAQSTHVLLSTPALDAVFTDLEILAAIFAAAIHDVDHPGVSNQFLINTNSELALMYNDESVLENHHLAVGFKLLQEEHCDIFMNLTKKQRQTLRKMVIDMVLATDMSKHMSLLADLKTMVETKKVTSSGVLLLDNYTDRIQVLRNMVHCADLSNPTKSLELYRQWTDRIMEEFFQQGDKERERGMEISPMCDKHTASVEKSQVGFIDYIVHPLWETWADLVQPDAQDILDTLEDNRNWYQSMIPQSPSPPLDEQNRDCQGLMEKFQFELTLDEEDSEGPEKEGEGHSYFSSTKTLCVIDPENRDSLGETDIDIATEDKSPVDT

[26] = biological target: 3',5'-cyclic-AMP phosphodiesterase 4C (Homo sapiens, UniProt Q08493); test: Inhibition of PDE4C
3',5'-cyclic-AMP phosphodiesterase 4C, sequence (Q08493 whole entry): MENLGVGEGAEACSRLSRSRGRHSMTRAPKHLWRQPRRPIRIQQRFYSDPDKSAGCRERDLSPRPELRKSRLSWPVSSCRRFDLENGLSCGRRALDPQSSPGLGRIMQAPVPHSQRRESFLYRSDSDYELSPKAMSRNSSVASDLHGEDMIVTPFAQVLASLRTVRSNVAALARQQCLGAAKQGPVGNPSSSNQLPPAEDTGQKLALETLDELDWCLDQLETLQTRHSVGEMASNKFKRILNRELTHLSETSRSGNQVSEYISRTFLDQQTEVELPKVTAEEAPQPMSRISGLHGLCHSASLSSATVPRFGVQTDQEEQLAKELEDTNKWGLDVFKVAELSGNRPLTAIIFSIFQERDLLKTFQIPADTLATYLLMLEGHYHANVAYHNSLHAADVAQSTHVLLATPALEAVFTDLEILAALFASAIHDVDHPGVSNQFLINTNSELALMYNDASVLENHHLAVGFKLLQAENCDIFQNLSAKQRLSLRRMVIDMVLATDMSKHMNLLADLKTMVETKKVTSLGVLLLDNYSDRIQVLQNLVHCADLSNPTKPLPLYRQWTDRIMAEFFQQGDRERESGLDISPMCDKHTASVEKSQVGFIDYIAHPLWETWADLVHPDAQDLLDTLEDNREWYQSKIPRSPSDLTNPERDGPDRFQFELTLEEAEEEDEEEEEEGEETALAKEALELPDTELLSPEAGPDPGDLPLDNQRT

[27] = biological target: High affinity 3',5'-cyclic-AMP phosphodiesterase 7A (Homo sapiens, UniProt Q13946); test: Inhibition of PDE7A

CCCOCCn1c(=O)nc(NC2CCC(O)CC2)c2nnc(-c3ccc(OC)nc3)cc21 (configuration not stated)
pIC50 [1]: < 5.70 | pIC50 [2]: < 5.70 | pIC50 [3]: < 5.70 | pIC50 [4]: < 5.70 | pIC50 [5]: < 5.70 | pIC50 (Adenosine receptor A1): 6.36 | pIC50 (Acetylcholinesterase): 5.25 | solubility [6]: > 100 µM | remaining at 1 h [7]: 72% | clearance [8]: 2.4 mL/min/kg | Vd [9]: 0.6 L/kg | Vdu (Rattus norvegicus [10]): 4.8 L/kg | clearance [11]: 1.6 mL/min/kg | Vd [12]: 0.3 L/kg | bioavailability [13]: 85% | pIC50 [14]: 10.70 | Ratio IC50 [15]: 108 | Ratio IC50 [16]: 741 | inhibition at 3 µM (CYP2C9): 9% | inhibition at 3 µM (CYP2D6): 5% | inhibition at 3 µM (CYP3A4): 23% | Activity (Rattus norvegicus [17]): 20 mmHg | pIC50 [18]: < 5.70 | pIC50 [19]: < 5.70 | pIC50 [20]: < 5.70 | pIC50 [21]: < 5.70 | pIC50 [22]: < 5.70 | pIC50 [23]: < 5.70 | pIC50 [24]: < 5.70 | pIC50 [25]: < 5.70 | pIC50 [26]: < 5.70 | pIC50 [27]: < 5.70
